Data taken from ChEMBL document CHEMBL1143938, “Synthesis and antiviral activities of novel chiral cyanoacrylate derivatives with (E) configuration” (2008).
Activity calls are given as the source filed them. No cut-off for these calls is given here.

Legend:
Tobacco mosaic virus [1] = experiment: Antiviral activity against TMV-infected tobacco leaves assessed as curative effect against viral disease at 500 mg/L; format: functional
Tobacco mosaic virus [2] = experiment: Antiviral activity against TMV-infected tobacco leaves assessed as protection against viral infection at 500 mg/L; format: functional
Tobacco mosaic virus [3] = experiment: Antiviral activity against TMV-infected tobacco leaves assessed as viral inactivation at 500 mg/L; format: functional
Nicotiana tabacum [4] = experiment: Effect on accumulation of PR1a mRNA in tobacco leaf upto […] after 1 day; format: functional, organism-based
Summary of the method: (§1)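 Leaf RNA came from water-, TMV- and treated-plus-TMV tobacco. PR-1a and PR-5 were amplified by semi-quantitative PCR (annealing 58 °C; 1.5% agarose, ethidium bromide) and by real-time PCR. Real-time values were taken relative to β-actin by ΔΔCT, n = 4, in triplicate.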

Nicotiana tabacum [5] = experiment: Stimulation of L-phenylalanine ammonia-lyase level in Nicotiana tabacum assessed as per mg of protein after 7 days; format: functional
Summary of the method: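 TMV-inoculated Nicotiana tabacum treated at 500 ppm and sampled at 1, 3, 5 and 7 days. Water and TMV-only treatments served as controls. Leaves were homogenized on ice in 5 mM 2-mercaptoethanol-boric acid buffer (pH 8.8) and centrifuged, and enzyme activity was read in the supernatant. PAL was expressed per mg protein. Means of n = 3, with one-way ANOVA and LSD.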

Nicotiana tabacum [6] = experiment: Effect on accumulation of PR5 mRNA in tobacco leaf after 12 hrs; format: functional, organism-based; summary of the method: as §1
Nicotiana tabacum [7] = experiment: Effect on accumulation of PR5 mRNA in tobacco leaf upto […] after 1 day; format: functional, organism-based; summary of the method: as §1
Nicotiana tabacum [8] = experiment: Stimulation of peroxidase activity in Nicotiana tabacum after 5 days
Nicotiana tabacum [9] = experiment: Effect on accumulation of PR1a mRNA in tobacco leaf on day 2; format: functional, organism-based; summary of the method: as §1
Nicotiana tabacum [10] = experiment: Stimulation of leaf size in Nicotiana tabacum relative to water treated control; format: functional, organism-based

`CNCC(=O)N[C@@H](CO)C(=O)N[C@H]1C(O)[C@@H](O)[C@H](n2ccc(N)nc2=O)O[C@@H]1C(N)=O` (single isomer, unassigned) [NINGNANMYCIN] was tested, and the Activity (Tobacco mosaic virus [1]) was 57.8%, the Activity (Tobacco mosaic virus [2]) was 100% and the Activity (Tobacco mosaic virus [3]) was 50%.
`CCOC(=O)/C(C#N)=C(\NCc1ccccc1)N[C@H](C)c1ccc(F)cc1` was tested, and the Activity (Nicotiana tabacum [4]) was “Active”, the Activity (Nicotiana tabacum [5]) was 5.88 EU/mg and the Activity (Tobacco mosaic virus [1]) was 64%. For the same molecule, the Activity (Tobacco mosaic virus [2]) was 65.7%, the Activity (Tobacco mosaic virus [3]) was 49.5% and the Activity (Nicotiana tabacum [6]) was “Active”. For the same molecule, the Activity (Nicotiana tabacum [7]) was “Active”, the Activity (Nicotiana tabacum [8]) was “Active” and the Activity (Nicotiana tabacum [9]) was “Active”. For the same molecule, the Activity (Nicotiana tabacum [10]) was “Active”.
